In ChEMBL document CHEMBL1833887, “Synthesis and evaluation of 7-substituted 4-aminoquinoline analogues for antimalarial activity” (J Med Chem, 2011):
In brackets after ≈: the same amount, converted by molar mass.

Legend:
HepG2 = assay: Cytotoxicity against human HepG2 cells assessed as intracellular ATP level after 72 hrs by Celltiter-Glo luminescent assay; format: cell-based; conditions: HepG2, 72 h
Plasmodium falciparum [1] = assay: Antimalarial activity against chloroquine-resistant Plasmodium falciparum K1 infected in human erythrocytes assessed as reduction in parasitemia after 72 hrs by spectrophotometry; format: functional, organism-based; conditions: K1, 72 h
[2] = Ratio of EC50 for human HepG2 cells to EC50 for Plasmodium falciparum 3D7 infected in human erythrocytes
[3] = Permeability of the compound at pH 7.4 after 30 mins by PAMPA; format: ADME; conditions: read-out: permeability
How it was run: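 PAMPA at pH 7.4. A 10 mM DMSO stock is diluted into system solution buffer; its UV spectrum serves as reference. Membrane painted with GIT lipid, acceptor chamber holds acceptor solution buffer. Sandwich stirred for 30 min, aqueous boundary layer set to 40. Donor and acceptor UV spectra read at 250–500 nm. Permeability coefficient from the AUCs of reference, donor and acceptor. Single experiment in triplicate.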

Plasmodium falciparum [4] = assay: Ratio of EC50 for chloroquine-resistant Plasmodium falciparum K1 infected in human erythrocytes to EC50 for chloroquine-sensitive Plasmodium falciparum 3D7 infected in human erythrocytes; format: functional
Plasmodium falciparum [5] = assay: Antimalarial activity against chloroquine-sensitive Plasmodium falciparum 3D7 infected in human erythrocytes assessed as reduction in parasitemia after 72 hrs by spectrophotometry; format: functional, organism-based; conditions: 3D7, 72 h
[6] = Ratio of EC50 for human HepG2 cells to EC50 for Plasmodium falciparum K1 infected in human erythrocytes
[7] = Solubility of the compound at pH 7.4 after 18 hrs by UV spectroscopic analysis; format: physicochemical; conditions: buffer
How it was run: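 Kinetic solubility. A 10 mM stock is diluted 1:100 into PBS pH 7.4 and incubated 18 h at room temperature, then filtered; the filtrate is mixed 1:1 with 1-propanol. UV spectrum (250–500 nm) compared by AUC with a 1-propanol/PBS reference. Single experiment in triplicate.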

[8] = Dissociation constant, pKa of the compound; format: physicochemical

Compound | EC50 (HepG2) [nM] | EC50 (Plasmodium falciparum [1]) [nM] | Ratio EC50 [2] | Papp at 0.5 h [3] [×10⁻⁶ cm/s] | Ratio EC50 (Plasmodium falciparum [4]) | EC50 (Plasmodium falciparum [5]) [nM] | Ratio EC50 [6] | solubility at 18 h [7] [µM] | pKa [8]
FC(F)(F)c1cc(-c2ccc3c(NCCCNCc4ccco4)ccnc3c2)cc(C(F)(F)F)c1 | 2410 | 972 | 8.5 | 237 | 3.4 | 285 | 2.5 | 32 (≈ 15.8 µg/mL) | 9.47
COc1ccc(F)cc1CNCCCNc1ccnc2cc(-c3cccc4ccccc34)ccc12 | 16000 | 1030 | 13.9 | 237 | 0.9 | 1150 | 15.5 | 32 (≈ 14.9 µg/mL) | 9.47
COc1cccc(CNCCCNc2ccnc3cc(-c4cccc5ccccc45)ccc23)c1O | 2520 | 1120 | 76.3 | 237 | 33.9 | 33 | 2.3 | 32 (≈ 14.8 µg/mL) | 9.47
c1coc(CNCCCNc2ccnc3cc(-c4cccc5ccccc45)ccc23)c1 | 5600 | 1300 | 178.2 | 237 | 41.2 | 31 | 4.3 | 32 (≈ 13 µg/mL) | 9.47
COc1ccc(F)cc1CNCCCNc1ccnc2cc(-c3ccc(C(C)(C)C)cc3)ccc12 | 620 | 1590 | 4.3 | 237 | 11 | 144 | 0.4 | 32 (≈ 15.1 µg/mL) | 9.47
COc1cccc(CNCCCNc2ccnc3cc(-c4ccccc4)ccc23)c1O | 3210 | 1940 | 353 | 237 | 212.7 | 9 | 1.7 | 32 (≈ 13.2 µg/mL) | 9.47
CCC(CC)c1ccc2c(NCCCNCc3cccc(OC)c3O)ccnc2c1 | 410 | 273 | 103.3 | 23 | 68.3 | 4 | 1.5 | 4.2 (≈ 1.71 µg/mL) | 9.47
COc1cccc(CNCCCNc2ccnc3cc(Cc4cc(C)cc(C)c4)ccc23)c1O | 2680 | 1360 | 315.8 | 23 | 160 | 9 | 2 | 4.2 (≈ 1.91 µg/mL) | 9.47
Cc1cc(C)cc(Cc2ccc3c(NCCCNCc4ccco4)ccnc3c2)c1 | 6270 | 678 | 712.1 | 23 | 77 | 9 | 9.2 | 4.2 (≈ 1.68 µg/mL) | 9.47
COc1cccc(CNCCCNc2ccnc3cc(Cc4ccc(C#N)cc4)ccc23)c1O | 7150 | 5440 | 674.8 | 23 | 514 | 11 | 1.3 | 4.2 (≈ 1.9 µg/mL) | 9.47
COc1ccc(F)cc1CNCCCNc1ccnc2cc(Cc3ccccc3)ccc12 | 7990 | 1420 | 726.7 | 23 | 129.5 | 11 | 5.6 | 4.2 (≈ 1.8 µg/mL) | 9.47
COc1cccc(CNCCCNc2ccnc3cc(Cc4ccc(F)cc4Cl)ccc23)c1O | 2350 | 5140 | 185.4 | 23 | 404.4 | 13 | 0.5 | 4.2 (≈ 2.02 µg/mL) | 9.47
c1ccc(CCc2ccc3c(NCCCNCc4ccc5c(c4)OCO5)ccnc3c2)cc1 | 4980 | 1530 | 380.3 | 23 | 117.1 | 13 | 3.2 | 4.2 (≈ 1.85 µg/mL) | 9.47
COc1cccc(CNCCCNc2ccnc3cc(Cc4ccc(F)cc4)ccc23)c1O | 4780 | 7150 | 316.6 | 23 | 473.5 | 15 | 0.7 | 4.2 (≈ 1.87 µg/mL) | 9.47
